We go through three molecules from ChEMBL document CHEMBL3259537, “Design of a truncated cardiotoxin-I analogue with potent insulinotropic activity” (J Med Chem, 2014).

The EC50 is the concentration giving half of the maximal effect.

The source made the active and inactive calls. The rule behind the calls is not given here.

For data set [1], the system named is INS-1E. Kind of data set: Insulinotropic activity in rat INS-1E cells assessed as insulin exocytosis after 2 hrs by RIA in presence of glucose. It is filed as functional, cell-based. Summed up: (§1)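 INS-1E cells (2×10^5/well) were seeded 2 days before use. They were starved 2 h in glucose-free KRBH with 0.1% BSA, washed, and held another 30 min at 37 °C. Cells were then incubated 2 h at 37 °C with peptide, with 20 mM glucose or without glucose. Secreted insulin in the medium was measured by RIA against a rat insulin standard.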

Data set [2] has as its system INS-1E. Briefly: Induction of intracellular calcium release in rat INS-1E cells at 10^-6 M by fluorescence assay. The data set is classed as functional, cell-based. Put shortly: (§2)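 INS-1E cells were harvested by scraping (5×10^5 cells/mL) and loaded 30 min at 37 °C with 4 μM Fura-2-AM plus 2.5 mM probenecid in KRBH (10 mM glucose, pH 7.4). After washing, 20000 cells/well were read immediately after peptide addition (10^-12–10^-5 M range) at excitation 340/380 nm, emission 495 nm. [Ca2+]i was calculated by the Grynkiewicz equation (Kd 225 nM).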
(In general: A change in cytosolic calcium serves as a functional read-out for many receptors and channels.)

The subject of data set [3] is INS-1E. Briefly: Insulinotropic activity in rat INS-1E cells assessed as insulin exocytosis after 2 hrs by RIA in presence of K-ATP channel opener diazoxide. The data set is classed as functional, cell-based. Summed up: as §1
For data set [4], the system named is INS-1E. Kind of data set: Inhibition of [86]-Rb+-efflux in rat INS-1E cells incubated for 30 mins followed by high-phosphate buffer addition by scintillation counting analysis. Particulars: in the assay text read “high-potassium” for “high-phosphate”. The data set is classed as functional, cell-based. Summed up: (§3)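 INS-1E cells (2×10^5/well) were loaded overnight at 37 °C with 86RbCl (0.02 µCi/mL) in medium. They were then incubated 30 min at 37 °C in low-K buffer (4.6 mM KCl, pH 7.4) ± peptide, switched to high-K buffer (140 mM KCl) ± peptide, and efflux was followed over time by scintillation counting. Efflux is % of total 86Rb+ (medium plus cells); IC50 values are from three independent experiments in triplicate.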

Data set [5] in a line: Cytotoxicity against rat INS-1E cells by LDH assay. It is filed as cell-based. Put shortly: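 INS-1E cells were seeded at 2×10^4 cells/well and grown 24 h at 37 °C, then exposed to increasing peptide concentrations in serum-free medium. LDH released into the medium from dead cells was measured with a commercial kit and expressed as % of maximum LDH release after cell lysis.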

The subject of data set [6] is INS-1E. Kind of data set: Insulinotropic activity in rat INS-1E cells assessed as insulin exocytosis after 2 hrs by RIA in presence of adenylyl cyclase inhibitor 2',5'-dideoxy-adenosine. It is filed as functional, cell-based. Summed up:
(§4)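 INS-1E cells (2×10^5/well) were pretreated 30 min with H89 (40 μM) or 2',5'-dideoxyadenosine (50 μM). They were then starved 2 h plus 30 min in glucose-free KRBH/0.1% BSA and incubated 2 h at 37 °C with peptide ± 20 mM glucose. Insulin in the medium was quantified by RIA against a rat insulin standard.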

Data set [7] deals with INS-1E. Kind of data set: Insulinotropic activity in rat INS-1E cells assessed as insulin exocytosis at 10^-6 M after 2 hrs by RIA. It is filed as functional, cell-based. Summed up:
as §1

The test system of data set [8] is INS-1E. Kind of data set: Effect on NGF-induced intracellular calcium release in rat INS-1E cells at 10^-9 M by fluorescence assay. It is filed as functional, cell-based.
In data set [9] the test system is INS-1E. Kind of data set: Insulinotropic activity in rat INS-1E cells assessed as insulin exocytosis after 2 hrs by RIA in presence of ATP depletor 2-deoxy-D-glucose. The data set is classed as functional, cell-based. Summed up:
as §1

Data set [10] has as its system INS-1E. Briefly: Insulinotropic activity in rat INS-1E cells assessed as insulin exocytosis after 2 hrs by RIA in presence of Ca2+ channel blocker nifedipine. The data set is classed as functional, cell-based. Put shortly: as §1
The subject of data set [11] is INS-1E. Briefly: Effect on NGF-induced intracellular calcium release in rat INS-1E cells at 10^-8 to 10^-5 M by fluorescence assay. It is filed as functional, cell-based.
The next data set relates to Aorta. Kind of data set: Induction of rat aortic ring contraction at 10'5 M. The data set is classed as functional, tissue-based.
The test system of data set [12] is INS-1E. Briefly: Insulinotropic activity in rat INS-1E cells assessed as insulin exocytosis after 2 hrs by RIA in presence of PKA inhibitor H89. The data set is classed as functional, cell-based. Summed up:
as §4

The subject of data set [13] is INS-1E. Briefly: Inhibition of [86]-Rb+-efflux in rat INS-1E cells at 10^8 to 10'6 M incubated for 30 mins followed by high-phosphate buffer addition by scintillation counting analysis. Particulars: in the assay text read “high-potassium” for “high-phosphate”. The data set is classed as functional, cell-based. Summed up:
as §3

Data set [14] in a line: Induction of intracellular calcium release in rat INS-1E cells by fluorescence assay. It is filed as functional, cell-based. Summed up: as §2

Consider `CC(C)C[C@@H]1NC(=O)[C@H](CO)NC(=O)[C@H](CC(N)=O)NC(=O)[C@H](CCCCN)NC(=O)[C@@H]2CCCN2C(=O)[C@@H](NC(=O)[C@@H](N)C(C)C)CSSC[C@@H](C(=O)N[C@H]2CSSC[C@H](C(=O)N[C@@H](CC(N)=O)C(=O)O)NC(=O)[C@H](CCCNC(=N)N)NC(=O)[C@H](CC(=O)O)NC(=O)[C@H]([C@@H](C)O)NC(=O)[C@H](CC(N)=O)NC2=O)NC(=O)[C@H](CCCCN)NC(=O)[C@H](Cc2ccc(O)cc2)NC(=O)[C@H](CCCCN)NC(=O)[C@H](C(C)C)NC(=O)[C@H](CC(C)C)NC1=O`, for which the Activity entry is “Dose-dependent effect” in the data set on INS-1E [1]; “Dose-dependent effect” in the data set with INS-1E [4]; “Non-toxic” in [5]; “Dose-dependent effect” in the data set on INS-1E [6]; “Dose-dependent effect” with INS-1E [12]. Besides, the result in the data set on INS-1E [2], in the data set on INS-1E [3], in the data set on INS-1E [7], with INS-1E [9] and in the data set with INS-1E [11] was Active. Further, the outcome in the data set with INS-1E [8], in the data set on INS-1E [10] and in the data set on Aorta was inactive.
On to `CN(CCc1ccc(Cl)c(Cl)c1)CC(O)COc1ccc(NS(C)(=O)=O)cc1` (stereo unspecified), for which the inhibition entry in the data set on INS-1E [13] was “Active”.
In the case of `CC(C)C[C@@H]1NC(=O)[C@H](CO)NC(=O)[C@H](CC(N)=O)NC(=O)[C@H](CCCCN)NC(=O)[C@@H]2CCCN2C(=O)[C@@H](NC(=O)[C@@H](N)C(C)C)CSSC[C@@H](C(=O)N[C@H]2CSSC[C@H](C(=O)N[C@@H](CC(N)=O)C(=O)O)NC(=O)[C@H](CCCNC(=N)N)NC(=O)[C@H](CC(=O)O)NC(=O)[C@H]([C@@H](C)O)NC(=O)[C@H](CC(N)=O)NC2=O)NC(=O)[C@H](C(C)C)NC(=O)[C@H](Cc2ccc(O)cc2)NC(=O)[C@H](CCCCN)NC(=O)[C@H](C(C)C)NC(=O)[C@H](CC(C)C)NC1=O`, the EC50 in [14] was 2.14 nM. The Activity result in data set [5] is “Non-toxic”.
